Bioassay records as filed in PubChem BioAssay.
A selection: hits, their analogues and other compounds. The true share with any hit is near 3.8%.
ARNT TACC3 PPI: ARNT/TACC3 interaction disruption; AlphaScreen His-ARNT PAS-B/GST-TACC3 binding, luminescence; TACC3 fragment carries E629A point mutation; inhibition, % at 9.99 µM; 390,000 tested, 0.66% active; Q9Y6A5;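 active = mean inhibition of replicates at least 50% and at least half of replicates each reaching 50%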
SIRT5 inh: blocks human SIRT5 desuccinylation of peptide. Q9NXA8. Purified SirT5, succinyl-peptide AMC, trypsin-coupled fluorescence. inhibition, % at 15 µM. 330,000 tested, 1.1% active; in the data active = inhibition above about 15%
Target sequence (Q9NXA8 whole entry, looked up): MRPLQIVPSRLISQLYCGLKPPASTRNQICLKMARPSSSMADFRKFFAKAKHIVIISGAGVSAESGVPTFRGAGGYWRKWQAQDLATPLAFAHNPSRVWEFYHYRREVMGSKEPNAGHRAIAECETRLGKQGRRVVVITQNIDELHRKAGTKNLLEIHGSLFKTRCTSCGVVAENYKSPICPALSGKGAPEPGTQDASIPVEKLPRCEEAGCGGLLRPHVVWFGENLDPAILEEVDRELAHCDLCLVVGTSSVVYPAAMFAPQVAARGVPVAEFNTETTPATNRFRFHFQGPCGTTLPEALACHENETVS
FGF22 binding: FGF22 (human) thermal shift binding; Q9HCT0; recombinant FGF22 thermal shift, SYPRO orange fluorescence; percent of sucrose octasulfate shift, DMSO zero; activity (Tm shift, normalised), % at 9.99 µM; 340,000 tested, 1.5% active;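 active = mean Tm shift, scaled 0 neutral to 100 positive control, at about 1.3% or above, every replicate too, limit read from the data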
Target sequence (Q9HCT0 whole entry, looked up): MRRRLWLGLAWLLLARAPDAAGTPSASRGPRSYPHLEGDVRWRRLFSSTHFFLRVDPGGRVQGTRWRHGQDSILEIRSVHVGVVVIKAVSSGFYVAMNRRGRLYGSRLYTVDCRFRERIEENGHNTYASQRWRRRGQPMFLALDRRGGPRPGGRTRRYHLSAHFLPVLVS
DENV2 CPE rescue: DENV2-induced cell death inhibition | DENV2-infected cells, cytopathic effect rescue, plate reader | CPE inhibition, % at 9.99 µM | 350,000 tested, 1.7% active | AID 651640; in the data active = CPE inhibition above about 20%, passing the limit was not always enough; tested in BHK-21 cells
Xi reactivation: X-chromosome reactivation activator. XiGFP mouse fibroblasts, % GFP-positive cells imaging, 3 d; cells co-treated with 5-aza-dC sensitizer; scaled so ellipticine positive control = 100%. activation, % at 7.58 µM. 360,000 tested, 0.055% active;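 active = mean normalized replicate activation at least 10% and every replicate at or above 10%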
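Schedule: 3 d treatment, 15 min room-temperature fixation; system: 68-5-11 XiGFP fibroblast line; buffer or medium: DMEM plus 5-aza-dC sensitizer; control set: ellipticine 6 µM positive control; compound: one concentration, pinned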
FN deposition inh: fibronectin deposition inhibition; AID 743247; inhibition, % at 12.6 µM; 350,000 tested, 0.086% active; AH1F fibroblasts, Alexa488-fibronectin deposition fluorescence, overnight;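 active = mean inhibition across replicates of 30% or more, regardless of how many single replicates reach that level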
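test system = AH1F fibroblasts assembling fluorescent fibronectin matrix | quantity = 10000 AH1F cells per well | buffer or medium = DMEM plus 2% serum, read in PBS | doses = single dose, pinned | incubation = 1 h cell attachment, overnight exposure to compound and label | detection = fluorescence at 485 nm excitation, 525 nm emission | read-out basis = inhibition from reduced deposited-fibronectin fluorescence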
Of the large screens only hits and unclear results are named; the others gave an inactive call; ! = not confirmed by another sample.

CCN1CCc2c(sc(NC(=O)c3ccc(S(=O)(=O)N(C)CC4CCCO4)cc3)c2C(N)=O)C1 (configuration not stated)	SIRT5 inh 24
c1cn(CCCNC2=NCCCCC2)cn1	ARNT TACC3 PPI 96.8 (no result: SIRT5 inh, FGF22 binding, DENV2 CPE rescue, Xi reactivation)
CCOC(=O)C(C)Sc1nc(-c2ccccn2)ncc1OC (configuration not stated)	ARNT TACC3 PPI 60 (no result: FN deposition inh)
OC[C@@H]1[C@@H](c2ccc(-c3ccccc3F)cc2)[C@@H]2CN(Cc3ccncc3)CCCCN12	DENV2 CPE rescue 22 (no result: SIRT5 inh, FGF22 binding, FN deposition inh)
C[C@@H]1CCCCO[C@@H](CN(C)C(=O)CCCN(C)C)[C@H](C)CN([C@@H](C)CO)C(=O)c2cc(NS(=O)(=O)c3cccs3)ccc2O1	FGF22 binding 1.3 (no result: DENV2 CPE rescue, FN deposition inh)
C[C@@H]1CN([C@H](C)CO)C(=O)c2cc(NC(=O)c3ccncc3)ccc2O[C@@H](C)CCCCO[C@@H]1CN(C)Cc1ccc(C(F)(F)F)cc1	none
CN1C(=O)c2cc(NC(=O)Cc3cccs3)ccc2OC[C@@H]2O[C@H](CC(=O)NCC3CCCCC3)CC[C@@H]21	DENV2 CPE rescue inconclusive
CC(C)CN(C(=O)CSc1nn(-c2ccc(Cl)cc2)c(=S)s1)C1CCS(=O)(=O)C1 (configuration not stated)	ARNT TACC3 PPI 36
COC(=O)c1ccc(N=Cc2c(C(F)(F)F)[nH]n(C)c2=O)cc1	none
O=S(=O)(Nc1nc2ccccc2nc1OCC(F)(F)F)c1cccs1	FGF22 binding 45
C[C@@H]1CN([C@@H](C)CO)C(=O)c2cc(NS(=O)(=O)c3ccc(F)cc3)ccc2O[C@@H](C)CCCCO[C@H]1CN(C)Cc1ccc(C(F)(F)F)cc1	SIRT5 inh 28
CCCN(CCC)CCN1CCN(C(=O)[C@H](CCc2ccccc2)NC(=O)[C@H]2O[C@@H](n3cnc4c(N)ncnc43)[C@H](O)[C@@H]2O)CC1	SIRT5 inh 29 (no result: ARNT TACC3 PPI)
CCOCCCNC(=O)c1oc2ccc(S(=O)(=O)N3CCOCC3)cc2c1C	none
C[C@H](CO)N1C[C@H](C)[C@H](CN(C)C(=O)Cc2ccncc2)Oc2cc(C#CC3CCCCC3)ccc2S1(=O)=O	none (no result: FN deposition inh)
O=c1c2ccccc2nc2c3ccccc3c(NCCN3CCOCC3)nn12	none (no result: ARNT TACC3 PPI, SIRT5 inh, FGF22 binding, DENV2 CPE rescue, Xi reactivation)
C/C=C/c1ccc2c(c1)O[C@@H](CN(C)C(=O)Nc1ccc(C(F)(F)F)cc1)[C@H](C)CN([C@H](C)CO)S2(=O)=O	none
CO[C@@H]1CN(C)C(=O)c2ccc(NC(=O)c3cccc(F)c3)cc2OC[C@H](C)NC[C@@H]1C	DENV2 CPE rescue 24
CCN(CC)C(=O)c1sc2[nH]c(=S)n(-c3ccccc3)c(=O)c2c1C	none (no result: Xi reactivation, FN deposition inh)
COc1ccc(N2CC(NC(=O)N3CCc4ccccc43)CC2=O)cc1OC (configuration not stated)	SIRT5 inh 20, DENV2 CPE rescue inconclusive
COc1ccc2c3c(n(C)c2c1)[C@@H](CO)N(C(=O)CN1CCOCC1)CC31CN(C)C1	none (no result: ARNT TACC3 PPI, FGF22 binding, FN deposition inh)
C[C@@H]1CN([C@H](C)CO)C(=O)c2cccc(NC(=O)C3CCCCC3)c2O[C@@H]1CN(C)S(C)(=O)=O	none
COc1ccc(S(=O)(=O)Nc2ccc3c(c2)CC(=O)N([C@@H](C)CO)C[C@@H](C)[C@H](CN(C)Cc2ccc4c(c2)OCO4)O3)cc1	none
CCOc1ccc(S(=O)(=O)Nc2ccc3c(c2)OCO3)c2cccnc12	none (no result: SIRT5 inh, FGF22 binding, DENV2 CPE rescue, Xi reactivation)
C[C@H](CO)N1C[C@H](C)[C@@H](CN(C)C(=O)c2ccccc2)OCCCC[C@H](C)Oc2ccc(NC(=O)Cc3ccccc3)cc2C1=O	none (no result: FN deposition inh)
Cc1cc(O)c2c(c1O)C(=O)[C@]13C(=C2O)C(=O)[C@@H]2[C@@H](O)[C@H]1[C@@H]1[C@H](O)[C@H]3C(=O)C3=C(O)c4c(O)cc(C)c(O)c4C(=O)[C@]312	ARNT TACC3 PPI 47.4 (no result: SIRT5 inh, FGF22 binding, DENV2 CPE rescue, Xi reactivation, FN deposition inh)
C=CCOC(=O)[C@@H]1[C@H]2C(=O)O[C@H](c3ccccc3)[C@H](c3ccccc3)N2[C@H](c2ccc(OCCOC(=O)[C@H]3C[C@H]4C(=O)N5CCC[C@H]5C(=O)N4[C@H]3c3ccc(O)cc3)cc2)[C@@]12C(=O)Nc1ccccc12	none (no result: Xi reactivation, FN deposition inh)
Cc1ccccc1S(=O)(=O)N1CC(=O)N2[C@H](CO)[C@@H](c3ccc(C#Cc4ccccc4)cc3)[C@@H]2C1	DENV2 CPE rescue 29.1 (no result: ARNT TACC3 PPI, FGF22 binding, FN deposition inh)
CN(C)CCCNC(=O)[C@@H]1[C@@H](CO)[C@@H]2Cn3c(ccc(-c4ccc(F)cc4)c3=O)[C@H]1N2C	none (no result: FN deposition inh)
COc1cc(/C=C(\C#N)c2nc3ccccc3o2)ccc1O	Xi reactivation 18.0
C[C@H](CO)N1C[C@H](C)[C@H](CN(C)C(=O)Nc2ccc(F)cc2)Oc2ccc(NC(=O)C3CCCCC3)cc2CC1=O	none
Cc1ccc2nc(C)c(Cl)c(=O)n2c1	none (no result: SIRT5 inh, FGF22 binding, DENV2 CPE rescue, Xi reactivation)
O=C(Nc1ccc2nn(-c3ccccc3)nc2c1)c1cccnc1	none (no result: SIRT5 inh, FGF22 binding, DENV2 CPE rescue, Xi reactivation, FN deposition inh)
C[C@@H]1CN([C@@H](C)CO)C(=O)c2cc(NC(=O)Cc3cn(C)c4ccccc34)ccc2O[C@H]1CN(C)C(=O)Nc1ccccc1	DENV2 CPE rescue 34.8 (no result: SIRT5 inh)
C/C=C/c1ccc([C@H]2[C@@H](CO)N(CC3CC3)C23CN(S(C)(=O)=O)C3)cc1	DENV2 CPE rescue 51 (no result: ARNT TACC3 PPI, FN deposition inh)
COc1ccc2c3c([nH]c2c1)[C@H](CO)N(Cc1ccccc1)CC31CCN(C(=O)Cc2ccccc2)CC1	none (no result: ARNT TACC3 PPI, SIRT5 inh, FGF22 binding, FN deposition inh)
C[C@@H]1CN([C@@H](C)CO)C(=O)CCCn2cc(nn2)CO[C@@H]1CN(C)S(=O)(=O)c1ccc(F)cc1	none
CC(C)NC(=O)N(C)C[C@@H]1Oc2ncccc2C(=O)N(C)C[C@@H]1C	none (no result: ARNT TACC3 PPI, SIRT5 inh, FGF22 binding, DENV2 CPE rescue)
Cc1ccc(S(=O)(=O)N2C[C@]3(O)C[C@@H]4C(=O)N(c5ccccc5)C(=O)[C@@H]4C[C@]3(OC(=O)Nc3cccs3)C2)cc1	FGF22 binding 43 (no result: ARNT TACC3 PPI, SIRT5 inh)
CC(C)CNC(=O)COC(=O)CCC(=O)c1cccs1	FGF22 binding 43.1 (no result: ARNT TACC3 PPI)
C[C@H](CO)N1C[C@H](C)[C@H](CN(C)Cc2ccncc2)Oc2ccc(NC(=O)Cn3cnnn3)cc2CC1=O	DENV2 CPE rescue 23 (no result: FN deposition inh)
N#Cc1ccc(-c2ccc([C@@H]3[C@H](CO)N4CCCCN(S(=O)(=O)c5ccccc5)C[C@@H]34)cc2)cc1	DENV2 CPE rescue 23.4 (no result: FN deposition inh)
COc1ccc2c3c(n(C)c2c1)[C@@H](CO)N(CC1CCOCC1)CC31CN(CC2CCOCC2)C1	none (no result: ARNT TACC3 PPI, SIRT5 inh, FN deposition inh)
C[C@@H]1CN([C@@H](C)CO)C(=O)Cc2cc(NC(=O)C3CC3)ccc2O[C@H]1CN(C)S(=O)(=O)c1ccccc1	DENV2 CPE rescue 33.6 (no result: FN deposition inh)
Cc1cn([C@H]2C[C@H](O)[C@@H](CNCc3ccc4ncccc4c3)O2)c(=O)[nH]c1=O	DENV2 CPE rescue 94 (no result: ARNT TACC3 PPI)
C[C@@H](NC(=O)C[C@H]1C[C@@H]2c3cc(NC(=O)c4cccnc4)ccc3O[C@@H]2[C@@H](CO)O1)c1ccccc1	none (no result: FN deposition inh)
COc1ccc2c3c(n(C)c2c1)[C@H](CO)N(S(C)(=O)=O)CC31CCN(C(=O)c2ccccn2)CC1	DENV2 CPE rescue 77 (no result: ARNT TACC3 PPI, SIRT5 inh, FGF22 binding)
COCC(=O)N(C)C[C@@H]1Oc2ncc(C#CC(C)(C)O)cc2C(=O)N([C@@H](C)CO)C[C@@H]1C	DENV2 CPE rescue 24
CCOC(=O)c1oc2ccccc2c1NC(=O)c1ccccc1OC	none (no result: Xi reactivation, FN deposition inh)
COc1ccccc1C(=O)NC(=O)CSc1ccc(C)c(C)c1	FGF22 binding 43.0, DENV2 CPE rescue inconclusive (no result: SIRT5 inh)
N#C/C(=C\c1ccc(OCc2ccc(C(=O)O)cc2)cc1)C(=O)NCc1ccccc1	none (no result: DENV2 CPE rescue)
